# Measured values gathered from unrelated publications.
# Each line is one published result; the experiments were not run side by side.
# Cell line: OVCAR-8
# Observed: cell growth or viability
Structure (SMILES),method,concentration,time,measurement,result
O=C1Nc2ccccc2C1=NNc1nnc2n1N=C(c1ccccc1)CS2,SRB,10 µM,,inhibition,41%
COc1ccc(-c2ccc(-c3ccc(C(=N)N)nc3)s2)cc1Cl,SRB,,,GI50,2600 nM
Cc1cc(C)n(C(=S)[S][Au][PH](CCCCCC[PH]([Au][S]C(=S)n2nc(C)cc2C)(c2ccccc2)c2ccccc2)(c2ccccc2)c2ccccc2)n1,,,,GI50,597 nM
COc1cc(-c2ccc(-c3ccc(C(=N)N)nc3)s2)cc(OC)c1OC,SRB,,,GI50,2300 nM
COc1ccc(C(=O)/C=C/c2cccc(Cl)c2Cl)cc1S(N)(=O)=O,SRB,10 µM,,inhibition,164%
COc1cccc(Oc2ccccc2NC(=O)CNC(=O)c2cccc3ccccc23)c1,SRB,,48 h,GI50,692 nM
S=C([S][Au-][P+](CCCCCC[P+]([Au-][S]C(=S)n1cccn1)(c1ccccc1)c1ccccc1)(c1ccccc1)c1ccccc1)n1cccn1,,,,GI50,696 nM
COc1ccc(C(=O)/C=C/c2cccc(Cl)c2)cc1S(N)(=O)=O,SRB,,48 h,GI50,2800 nM
